Reference: the EternaBench riboswitch data

System: MS2 coat protein
Assay: apparent Kd, MS2 coat protein; higher = weaker binding; RNA-MaP array; FMN 200 µM where present
How it was run: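 SNAP-549-labelled MS2 coat protein, doubled from 0.7 or 1.5 nM to 3 µM, was titrated over designs transcribed by stalled E. coli RNA polymerase on Illumina sequencing-chip clusters. Titrations were run without and then with constant ligand in 100 mM Tris-HCl pH 7.5, 80 mM KCl, 4 mM MgCl2, BSA, DTT, yeast tRNA and Tween-20. The apparent Kd is the median of filtered per-cluster fits to green signal normalised to red-channel RNA signal and control-cluster median Fmax.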

[1] = designed as: OFF switch for flavin mononucleotide, no ligand
[2] = ligand present: flavin mononucleotide, designed as: OFF switch for flavin mononucleotide
[3] = designed as: ON switch for flavin mononucleotide, no ligand
[4] = ligand present: flavin mononucleotide, designed as: ON switch for flavin mononucleotide

Sequence	apparent Kd [1] [nM]	apparent Kd [2] [nM]	apparent Kd [3] [nM]	apparent Kd [4] [nM]
CGACCACAUGAGGAUCACCCAUGUAAGGAUAUAUUGAAUGAGCCGGCGGCAGUAAAAGAUAGAAGGUGCGUGUA	23.1	22	–	–
UGUAUGGACAGAGGAUAUACGGAUAGGAUCUACUAUCUUCUUCAAAUAACAUGAGGAUCACCCAUGUAGAAGGCUGUCCAUACU	16.1	35.1	–	–
GUAGCUAUCGGAGGAUAUUCAUACCGGAAACGGACAUGAGGAUCACCCAUGUGGCGAAAGCCUUGGGAGAAGGCCGAUCGCUAC	–	–	239	8.45
UGUGGCGGUCAGAAGGCAACGUUGACAUGAGGAUCACCCAUGUUACCCUUGAGGAUAUGGCGGGCCUCACGUCGGUGGUAAUGA	–	–	93.8	23.3
CUGUUACAUGAGGAUCACCCAUGUGAGGAUAUGGUUCGGUACUGUCCUGUCGCGUACUCCAGAAGGCACGUGUC	29.4	29.9	–	–
GCAGGAUAAGUGAGGAUAUACCUCUGGAUACAGAGGUAGAAGGCACAUGAGGAUCACCCAUGUCAUUCACCUGC	13.3	24.2	–	–
UUUUCUUUUGUGAGGAUAUACUUGUUUUUUUUUUUGUAGAAGGCACAUGAGGAUCACCCAUGUUUUCUUUUCUG	17.1	19.4	–	–
ACAUGAGGAUCACCCAUGUGUACAUAGGAUAUUGAGGAUUAGGGAUAAAGUGAAGAGAUUGCCCACAAGAAGGAUGAAAGUGUU	–	–	9.82	8.82
UAUUAGUGAGGAUAUGAGUCGUAGAACAAUAGUACUACGUCUCAGAAGGUACAUGAGGAUCACCCAUGUUCCUU	12.7	14.4	–	–
UGGAUGUGGGUUCCACAUGAGGAUCACCCAUGUACCGAUGAGAGAAGGCGCGCUGGAUCACAGGGCGAGGAUAUCUACAUUCAA	6.06	13.1	–	–
GACGAACAUGAGGAUCACCCAUGUAAAGACGUACAAGGAUAUGUGUGGAAACCGUACUAUACAGAAGGUGUCUGUC	–	–	53.5	25.5
AAAAAAAAAAGGCAGGAUAUCCAAAAAAAAACAUGAGGAUCACCCAUGUAAAAAAAAAAAAAAUGGGAGAAGGGUCAAAAAAAAAA	–	–	88.8	34
GGAGCACACAUUAACAUGAGGAUCACCCAUGUCAAAAGACAUGAGGAUAUGGAUCCGAAAAGCAUCCAGAAGGCAUGGUGCUCC	–	–	567	184
AUACACUAAGUGAGGAUAUCGAUUUCUUUAAGGAUCGAGAAGGCACAUGAGGAUCACCCAUGUUUGACGUGAAU	34.4	75.8	–	–
UGGUACUAGGGAGGAUAUGGGAAGAUACAUGAGGAUCACCCAUGUUUAAGGAUGCCGAGAGGCAACUAGAAGGCCCUAGUACCU	–	–	851	97
AUCAGCUCGUCAGGAUAUACGUCACUGCGUCAGCAGUGUCGUAAGAUCACAUGAGGAUCACCCAUGUAGAAGGGACGAGCUGAU	5.31	5.49	–	–
GUAGCAUACCGAGGAUAUUCAUAUAAUAAAUAAACAUGAGGAUCACCCAUGUGGCGAAAGCCUAGGGAGAAGGCGGAAUGCUAC	–	–	240	22.6
CGUCCUUAGUGAGGAUAUCAGAAAAUACGGAAAUGAGAAGGCACAUGAGGAUCACCCAUGUAAAUAACGGCCGGUCUUGGCAGC	7.96	21.6	–	–
UUUUCAUCAUCAGGAUAUUAACGUGGGCUACUUUAAGAAGGGAUAGUGGGAGAGCACGUGAAACAUGAGGAUCACCCAUGUUGU	–	–	12.2	9.73
AAGAAAGAAACAUAGGAUAUCAAGGAUAUAACAUGAGGAUCACCCAUGUAAAUACGAAAGUAUAAUGAGAAGGAUGGAUGAUCUAC	–	–	238	437
CGAUAUAUGAAGGGCGAAAGCCCACAUGAGGAUCACCCAUGUAGAAGGCGAUCCGCAACGCGGAUCGAGGAUAUAUAGUAUACA	9.48	10.4	–	–
GGACGUCCCAUUAACAUGAGGAUCACCCAUGUCAAAAGACAUGAGGAUAUGGUACCUAAUUGGUACCAGAAGGCAUGGACGUCC	–	–	1210	106
GCCAUCGCAUGAGGAUAUGCUCCCGUUUCGGGAGCAGAAGGCAUGUCAUAAGACAUGAGGAUCACCCAUGUAGUUUAGAUGGCA	–	–	234	11.1
AAUAUGAGCUGGAAUAAACCUGAAACAUGAGGAUCACCCAUGUAGGAUAUCAGCACGAUAAGUGCUGAGAAGGACAACCAGCUC	14.6	16.6	–	–
GGGCCCGAGGUGAGGAUAUUGUGCAUGGCGAGUGACAAGAAGGUACAUGAGGAUCACCCAUGUGAUACCGACCU	451	371	–	–
GCAGGCGACCAGAAGGGUGACAUGAGGAUCACCCAUGUAGAUGUGUUCCCGCUUGGGAACCGUCCACAGGAUAUGGUUGGUUAU	–	–	51.1	53.8
GAGCUAUGAGGAUAUGCAUAUAUACGGAUUCGUGUAGUACUACAUGAGGAUCACCCAUGUAGAAGGCGUGGCAG	13.1	15.1	–	–
